Test results taken from ChEMBL document CHEMBL1135820, “A sorbitol dehydrogenase inhibitor of exceptional in vivo potency with a long duration of action: 1-(R)-[4-[4-(4,6-dimethyl[1,3,5]triazin-2-yl)- 2R,6S-dimethylpiperazin-1-yl]pyrimidin-2-yl]ethanol” (J Med Chem, 2002).

Assays:
[1] = molecular target: T1, Sorbitol dehydrogenase (Homo sapiens, UniProt Q00796); assay: Concentration required for 50% for in vitro activity against human SDH (sorbitol dehydrogenase)
T1 sequence (Q00796 whole entry): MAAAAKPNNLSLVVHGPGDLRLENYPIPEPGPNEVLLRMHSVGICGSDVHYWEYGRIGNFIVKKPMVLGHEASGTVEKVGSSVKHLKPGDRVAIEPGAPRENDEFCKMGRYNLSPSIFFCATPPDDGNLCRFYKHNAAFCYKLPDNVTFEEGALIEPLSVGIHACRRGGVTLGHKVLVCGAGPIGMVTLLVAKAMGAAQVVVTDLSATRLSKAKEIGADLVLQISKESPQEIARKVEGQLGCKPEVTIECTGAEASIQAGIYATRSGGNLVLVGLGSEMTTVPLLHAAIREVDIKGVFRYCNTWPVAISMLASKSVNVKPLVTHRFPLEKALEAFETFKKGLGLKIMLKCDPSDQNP

[2] = molecular target: T2, Sorbitol dehydrogenase (Rattus norvegicus, UniProt P27867); assay: Concentration required for 50% in vitro activity against rat SDH (sorbitol dehydrogenase)
T2 sequence (P27867 whole entry): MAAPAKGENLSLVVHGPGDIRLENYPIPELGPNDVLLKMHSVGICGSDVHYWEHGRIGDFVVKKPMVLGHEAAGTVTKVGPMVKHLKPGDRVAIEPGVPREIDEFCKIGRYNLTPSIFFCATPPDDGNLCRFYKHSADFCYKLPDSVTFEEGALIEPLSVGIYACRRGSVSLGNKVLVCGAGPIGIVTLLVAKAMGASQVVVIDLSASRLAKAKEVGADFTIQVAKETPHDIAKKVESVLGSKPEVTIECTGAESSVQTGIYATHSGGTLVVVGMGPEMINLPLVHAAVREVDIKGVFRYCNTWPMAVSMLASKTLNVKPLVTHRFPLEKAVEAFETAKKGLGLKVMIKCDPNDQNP

[3] = tested on: Rattus norvegicus; assay: Concentration required for […] inhibition of lower sciatic nerve fructose that became elevated in diabetic nerve in streptozotocin diabetic in vivo rat model; assay type: functional
[4] = pKa value was reported; assay type: physicochemical
[5] = molecular target: T1, Sorbitol dehydrogenase; assay: Concentration required for 50% in vitro activity against human SDH (sorbitol dehydrogenase)
[6] = molecular target: T3, Sorbitol dehydrogenase (Rattus norvegicus) (UniProt P27867)
T3 sequence (whole entry): T2 sequence (P27867 whole entry)

[7] = tested on: Rattus norvegicus; assay: % Ability to inhibit lower sciatic nerve fructose that became elevated in diabetic nerve in streptozotocin diabetic rat model at 1 mg/kg; assay type: functional
Procedure, shortened: (§1)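 Chronically diabetic rats were dosed at 0.05 or 1 mg/kg in a chronic test. Sciatic nerve fructose was measured and reported as percent inhibition of the diabetes-induced fructose elevation in sciatic nerve.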

[8] = species on record: Rattus norvegicus; assay: % Ability to inhibit lower sciatic nerve fructose that became elevated in diabetic nerve in streptozotocin diabetic rat model at 0.05 mpk; assay type: functional; procedure, shortened: as §1
[9] = molecular target: T3, Sorbitol dehydrogenase (Rattus norvegicus); assay: In vitro inhibitory activity against rat sorbitol dehydrogenase and concentration that cause 90% inhibition was reported

IC50 [1]	IC50 [2]	Structure (SMILES)	ED90 [3]	further results
7 nM	10 nM	C[C@@H]1CN(c2ncnc(-c3ccccc3)n2)C[C@H](C)N1c1ccnc([C@@H](C)O)n1	1 mg/kg	–
–	11 nM	C[C@H](O)c1nccc(N2C[C@@H](C)N(c3ccnc([C@@H](C)O)n3)[C@@H](C)C2)n1	2 mg/kg	pKa [4]: 6.8; IC50 [5]: 10 nM; IC90 [6]: 31 nM
–	20 nM	Cc1nc(CO)nc(N2C[C@@H](C)N(c3ccnc([C@@H](C)O)n3)[C@@H](C)C2)n1	–	Ability [7]: 65%
7 nM	5 nM	Cc1ncnc(N2C[C@@H](C)N(c3ccnc([C@@H](C)O)n3)[C@@H](C)C2)n1	0.3 mg/kg	–
16 nM	9 nM	Cc1nc(C)nc(N2C[C@@H](C)N(c3ccnc([C@@H](C)O)n3)[C@@H](C)C2)n1 (stereo in doubt; 16a)	–	Ability [8]: 56%
13 nM	11 nM	Cc1cn(-c2nccc(N3C[C@@H](C)N(c4ccnc([C@@H](C)O)n4)[C@@H](C)C3)n2)cn1	1 mg/kg	–
43 nM	39 nM	Cc1nc(-c2ccccc2)nc(N2C[C@@H](C)N(c3ccnc([C@@H](C)O)n3)[C@@H](C)C2)n1	–	Ability [3]: 81%
–	–	Cc1nc(C)nc(N2C[C@@H](C)N(c3ccnc([C@@H](C)O)n3)[C@@H](C)C2)n1 (stereo in doubt; 16) [listing 1 of 2 here]	–	IC90 [9]: 10 nM
4 nM	7 nM	Cc1cn(-c2nccc(N3C[C@@H](C)N(c4ccnc([C@@H](C)O)n4)[C@@H](C)C3)n2)c(C)n1	1 mg/kg	–
–	32 nM	C[C@H](O)c1nccc(N2[C@H](C)CN(c3ccnc(N4CCN(C)CC4)n3)C[C@@H]2C)n1	–	–
4 nM	6 nM	C[C@@H]1CN(c2ccnc(N3CCN(C)CC3)n2)C[C@H](C)N1c1ccnc([C@@H](C)O)n1	1 mg/kg	–
5 nM	4 nM	Cc1nc(C)nc(N2C[C@@H](C)N(c3ccnc([C@@H](C)O)n3)[C@@H](C)C2)n1 (stereo in doubt; 16) [listing 2 of 2 here]	0.05 mg/kg	pKa [4]: 6.2
